In ChEMBL document CHEMBL4152217, “Quinonoid compounds via reactions of lawsone and 2-aminonaphthoquinone with α-bromonitroalkenes and nitroallylic acetates: Structural diversity by C-ring modification and cytotoxic evaluation against cancer cells” (Eur J Med Chem, 2018):

Experiments:
[1] = Selectivity index, ratio of IC50 for human PBMC cells to IC50 for human NCI-H460 cells; format: toxicity; conditions: PBMC cells versus NCI-H460 cells
SF-295 = test: Cytotoxicity against human SF295 cells assessed as reduction in cell viability after 72 hrs by MTT assay; conditions: SF-295, 72 h
PBMC = test: Cytotoxicity against human PBMC cells assessed as reduction in cell viability after 72 hrs by MTT assay
NCI-H460 = test: Cytotoxicity against human NCI-H460 cells assessed as reduction in cell viability after 72 hrs by MTT assay; conditions: NCI-H460, 72 h
HL-60 = test: Cytotoxicity against human HL60 cells assessed as reduction in cell viability after 72 hrs by MTT assay; format: functional, cell-based; conditions: HL-60, 72 h
Outline: (§1)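 MTT viability assay. Cancer lines grown in RPMI 1640 and L929 fibroblasts in DMEM, each with 10% FBS, 2 mM glutamine, penicillin/streptomycin, 37 °C, 5% CO2. PBMC were taken from healthy donors by density-gradient centrifugation, kept in RPMI with 20% FBS and stimulated with 2% phytohemagglutinin. Cells were exposed 72 h (0.01–27.32 µM). MTT 0.5 mg/mL for 3 h, absorbance read at 550 nm. IC50 with 95% CI from nonlinear regression; triplicate, ≥3 independent experiments.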

L929 = test: Cytotoxicity against mouse L929 cells assessed as reduction in cell viability after 72 hrs by MTT assay; format: cell-based; conditions: L929, 72 h; outline: as §1
PC-3 = test: Cytotoxicity against human PC3 cells assessed as reduction in cell viability after 72 hrs by MTT assay; format: functional, cell-based; conditions: PC-3, 72 h; outline: as §1
HCT-116 [2] = test: Cytotoxicity against human HCT116 cells assessed as reduction in cell viability after 72 hrs by MTT assay; format: functional, cell-based; conditions: HCT-116, 72 h; outline: as §1
MX1 = test: Cytotoxicity against human MX1 cells assessed as reduction in cell viability after 72 hrs by MTT assay; conditions: MX1, 72 h
Jurkat = test: Cytotoxicity against human Jurkat cell viability after 72 hrs by MTT assay
OVCAR-8 = test: Cytotoxicity against human OVCAR8 cells assessed as reduction in cell viability after 72 hrs by MTT assay; conditions: OVCAR-8, 72 h
HCT-116 [3] = test: Induction of DNA damage in human HCT116 cells assessed as DNA damage index at 10 uM after 24 hrs by ethidium bromide staing based flurescence microscopic analysis (8.3 +/- 0.88); format: functional
HCT-116 [4] = test: Induction in oxidative stress in human HCT116 cells assessed as nitrite level at 10 uM after 24 hrs by Griess reagent based assay; format: functional
Outline: (§2)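 HCT-116 cells were treated 24 h. Culture supernatant was mixed 1:1 with Griess reagent (sulfanilamide/N-(1-naphthyl)ethylenediamine in H3PO4) for 10 min at room temperature, and absorbance read at 560 nm. Nitrate/nitrite was quantified against a NaNO2 standard curve (0.75–100 µM). Vehicle was the negative control and H2O2 10 µM the positive control; three independent experiments, mean ± S.E.M.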

HCT-116 [5] = test: Induction in oxidative stress in human HCT116 cells assessed as increase in nitrite level after 24 hrs by Griess reagent based assay; format: functional, cell-based; outline: as §2
HCT-116 [6] = test: Induction in oxidative stress in human HCT116 cells assessed as nitrite level at 5 uM after 24 hrs by Griess reagent based assay; format: functional; outline: as §2
HCT-116 [7] = test: Induction of DNA damage in human HCT116 cells assessed as DNA damage index at 5 uM after 24 hrs by ethidium bromide staing based flurescence microscopic analysis (8.3 +/- 0.88); format: functional

SMILES | selectivity ratio [1] | IC50 (SF-295) | IC50 (PBMC) | IC50 (NCI-H460) | IC50 (HL-60) | IC50 (L929) | IC50 (PC-3) | IC50 (HCT-116 [2]) | IC50 (MX1) | IC50 (Jurkat) | IC50 (OVCAR-8) | Activity_index (HCT-116 [3]) | Activity (HCT-116 [4]) | Activity (HCT-116 [5]) | Activity (HCT-116 [6]) | Activity_index (HCT-116 [7])
COc1ccc(-n2cc(-c3ccc(Cl)cc3)c3c2C(=O)c2ccccc2C3=O)cc1 | > 3.1 | 4.28 µM | > 12.1 µM | 3.81 µM | 3.15 µM | > 12.1 µM | 8.66 µM | 8.88 µM |  |  |  |  |  |  |  | 
COc1ccc(-c2coc3c2C(=O)c2ccccc2C3=O)cc1OC |  | 3.74 µM | > 15 µM | 4.07 µM | 3.41 µM | > 15 µM | 3.89 µM | 5.2 µM | 5.05 µM | 3.71 µM | 4.69 µM |  |  |  |  | 
O=C1c2ccccc2C(=O)c2c(-c3cccc4c3OCO4)coc21 |  | 3.71 µM | > 15.7 µM | 3.61 µM | 2.23 µM | > 15.7 µM | 2.54 µM | 2.76 µM | 2.92 µM | 2.04 µM | 3.08 µM | 82.77 | 8.33 µM | Dose-dependent effect | 5.33 µM | 42.88
CSc1ccc(-c2coc3c2C(=O)c2ccccc2C3=O)cc1 |  | 3.43 µM | > 15.6 µM | 4.68 µM | 3.09 µM | > 15.6 µM | 2.49 µM | 6.03 µM | 4.74 µM | 2.18 µM | 4.09 µM |  |  |  |  | 
O=C1c2ccccc2C(=O)c2c(-c3ccccc3[N+](=O)[O-])coc21 |  | 2.94 µM | > 15.7 µM | 2.53 µM | 1.66 µM | > 15.7 µM | 1.59 µM | 1.28 µM | 2.85 µM | 1.47 µM | 2.25 µM |  |  |  |  | 
O=C1c2ccccc2C(=O)c2c(-c3ccc(Br)cc3)coc21 |  | 3.49 µM | > 14.2 µM | 4.88 µM | 2.64 µM | > 14.2 µM | 2.61 µM | 5.39 µM | 3.23 µM | 2.78 µM | 2.98 µM |  |  |  |  | 
O=C1c2ccccc2C(=O)c2c(-c3ccc(F)cc3)coc21 |  | 6.33 µM | > 17.1 µM | 4.34 µM | 3.28 µM | 13.6 µM | 3.97 µM | 6.02 µM | 5.2 µM | 3.45 µM | 5.43 µM |  |  |  |  | 
